# Screening results (PubChem BioAssay)
# The list is not random: actives were taken first. Their share in the collection is about 1.8%.
# NPY2 pot ag = potentiators or agonists of human neuropeptide Y receptor Y2; 0.45% of 220,000 active; P49146; AID 1359; activation, % at 3.6 µM; cells expressing NPY-Y2, potentiator/agonist read-out; in the data active means activation above about 27%;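 further: cells stimulated with NPY near EC25 plus isoproterenol at EC100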
# Target sequence (P49146 whole entry, looked up): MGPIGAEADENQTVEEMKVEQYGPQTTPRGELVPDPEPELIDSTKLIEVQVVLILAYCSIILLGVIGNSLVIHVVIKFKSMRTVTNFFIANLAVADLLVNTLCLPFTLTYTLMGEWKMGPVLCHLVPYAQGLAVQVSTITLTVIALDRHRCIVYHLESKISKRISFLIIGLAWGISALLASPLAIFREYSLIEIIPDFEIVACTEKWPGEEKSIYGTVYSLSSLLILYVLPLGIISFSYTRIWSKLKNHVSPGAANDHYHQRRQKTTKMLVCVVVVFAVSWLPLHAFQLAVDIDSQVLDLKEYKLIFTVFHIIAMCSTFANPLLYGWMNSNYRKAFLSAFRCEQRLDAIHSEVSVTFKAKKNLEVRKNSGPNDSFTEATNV
# NPY1 pot ag = potentiates or activates human NPY-Y1 receptor | P25929 | NPY-Y1 expressing cells, potentiator/agonist activation | activation, % at 3.6 µM | 0.37% of 220,000 active | AID 1304; in the data active means activation above about 33%, passing the limit was not always enough;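 further: cells stimulated with NPY at EC10 then isoproterenol at EC100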
# NPY-Y1 antag = antagonists of human neuropeptide Y receptor Y1; P25929; HEK293-CNG Y1 cells, membrane potential fluorescence; NPY at EC95, then isoproterenol; inhibition, % at 3.6 µM; 1% of 200,000 active; AID 1040;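 active means inhibition above the campaign mean inhibition of all tested compounds plus 3 SD, cut at about 20% in these data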
#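 Benchmarks – high control isoproterenol alone, low control NPY with isoproterenol · Material – HEK293 Y1/CNG channel cell line · Times – dye 3 h, compound 60 min room temperature, stimulation 45 min · Probe or stimulus – NPY (25 nM), isoproterenol (1 µM), Ro 20-1724 (25 µM) · Evaluation – % inhibition of NPY effect · Signal – fluorescence, membrane potential probe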
# NPY-Y2 antag = blocks the human neuropeptide Y Y2 receptor; P49146; NPY-Y2 expressing cells, antagonist mode; inhibition, % at 2.7 µM; 0.99% of 140,000 active; AID 793
# NPY-Y1 ant conf = confirmation of human neuropeptide Y receptor Y1 antagonists. shares compounds with NPY-Y1 antag. HEK293-CNG NPY-Y1, membrane potential fluorescence, cAMP; NPY challenge against isoproterenol-raised cAMP. inhibition, % at 3.6 µM. 21% of 1,200 active. AID 1254; in the data active means inhibition above about 20%
# NPY2 antag ctr = counter-screen for NPY-Y1 antagonists: human NPY-Y2 antagonism. inhibition, % at 3.6 µM. 28% of 1,200 active. HEK293 NPY-Y2 CNG membrane potential fluorescence; cells given NPY, then isoproterenol. shares compounds with NPY-Y1 antag
# Hits are given with their value; - = inactive; . = no result shown. Unless noted, no stated cut-off is given here; in the data, active means inhibition above about 17%; inactive means the rest.
SMILES,NPY2 pot ag,NPY1 pot ag,NPY-Y1 antag,NPY-Y2 antag,NPY-Y1 ant conf,NPY2 antag ctr
COc1ccc(C2N(c3ccc4c(c3)OCCO4)C(=O)C2(F)F)cc1OC (stereo not given),-,-,.,.,.,.
CSc1nc(N(C)C)nc(N(C)C#N)n1,-,-,-,.,.,.
Cc1ccc(-c2csc(Nc3ccccc3)[n+]2CCc2ccccc2)cc1,-,-,22.3,.,-,18.1
Cc1cc2cc(C)c(NCCNC(=O)c3cccs3)nc2cc1C,-,-,56.4,.,43.0,65.4
O=C(Nc1cccc(Cl)c1)C1C2CCC3C(CCC21)C3(Cl)Cl (stereo not given),-,-,33,-,-,-
O=C1N(Cc2cccc(Cl)c2)C[C@@H]2C[C@@H](c3ccc4nonc4c3)N3CCC[C@@]123,-,-,24,.,-,-
CNCCCOc1cccc(Oc2ccccc2)c1,-,-,23,.,-,-
CS(=O)(=O)N(CC(=O)NC1CC1)C1CCCCC1,-,-,-,-,.,.
O=C(O)c1cc(-c2ccccc2)n(-c2ccc(Cl)cc2)n1,-,-,-,.,.,.
Cn1c(COc2nnc(-c3ccc(Cl)cc3)c3ccccc23)nc2ccccc21,-,-,39.4,-,-,-
CCN(CC)CCOC(=O)/C=C/c1ccccc1OC,-,-,21,-,-,-
O=C(COC(=O)CCc1c[nH]c2ccccc12)Nc1cc([N+](=O)[O-])ccc1Cl,-,-,27,-,-,-
CN(C)c1ccc(/C=N/NC(=O)c2nnn(-c3nonc3N)c2COc2ccc(F)cc2)cc1,-,-,.,.,.,.
COC(=O)CNC(c1ccccc1)c1cc(Br)ccc1NS(=O)(=O)c1ccc(C)cc1 (stereo not given),-,-,-,-,.,.
Cc1cc(C)c(OC2(c3ccccc3)OC(=O)c3ccccc32)c(C)c1 (stereo not given),-,-,30.5,-,-,-
O=C(COc1ccccc1Cl)c1ccc2c(c1)CCCC2,-,-,21,-,-,-
Cc1ccc(-c2csc(Nc3ccc(C(=O)O)cc3)[n+]2Cc2ccccc2)cc1,-,-,-,.,.,.
COc1cc(/C=N/NC(=O)c2cccnc2)ccc1OC(=O)c1ccc2c(c1)OCO2,-,-,-,-,.,.
COc1cc2c(cc1NC(=O)c1ccc(C(C)(C)C)cc1)CCCC2,-,-,31.6,-,-,44.8
CS(=O)(=O)N(CC(=O)NCc1ccccc1)C1CCCCC1,-,-,-,-,.,.
O=C(O)C(Cc1ccccc1)N1C(=O)/C(=C/c2ccccc2)SC1=S (stereo not given),-,-,-,-,.,.
COc1ccc(N2CCN(c3oc(-c4ccco4)nc3C#N)CC2)cc1,-,-,22,-,-,-
CCCC(=O)Nc1ccc(-c2csc(N/N=C\c3ccncc3)n2)cc1,-,-,.,.,.,.
Fc1ccccc1CSc1nnc(-c2cccnc2)o1,-,-,-,.,.,.
O=C(COC(=O)CSc1ccc2ccccc2c1Br)NC1CC1,-,-,25,.,-,-
SMILES,NPY2 pot ag,NPY1 pot ag,NPY-Y1 antag,NPY-Y2 antag,NPY-Y1 ant conf,NPY2 antag ctr
COc1ccc2c(c1)c(C(O)CN1CCN(Cc3ccc4c(c3)OCO4)CC1)c(C)n2C (stereo not given),-,-,-,-,.,.
CSc1cccc(NC(=O)CN(c2ccccc2)S(=O)(=O)N(C)C)c1,-,-,20.2,-,-,-
COc1cccc(CNC23CC4CC(CC(C4)C2)C3)c1OCc1ccccc1,-,-,164.8,.,114.2,84.2
CCOC(=O)Nc1c(Cl)n(C)c(=O)n(C)c1=O,-,-,.,.,.,.
Cc1ccc(C(O)(c2ccccc2)c2ccccc2C(C)N(C)C)c(C)c1 (stereo not given),-,-,25,-,21,32
O=C(c1cc(-c2cccs2)on1)N1CCN(c2ccccc2)CC1,-,-,25,-,-,-
